Published values pooled from the literature.
Lines come from different studies, so protocols differ.
ABL1 F317I phosphorylated: Tyrosine-protein kinase ABL1, phosphorylated (ABL1, Homo sapiens, UniProt P00519, F317I)
ABL1 Y253F phosphorylated: Tyrosine-protein kinase ABL1, phosphorylated (ABL1, Homo sapiens, UniProt P00519, Y253F)
ABL1 E255K phosphorylated: Tyrosine-protein kinase ABL1, phosphorylated (ABL1, Homo sapiens, UniProt P00519, E255K)
ABL1 Q252H phosphorylated: Tyrosine-protein kinase ABL1, phosphorylated (ABL1, Homo sapiens, UniProt P00519, Q252H)
ABL1 T315I phosphorylated: Tyrosine-protein kinase ABL1, phosphorylated (ABL1, Homo sapiens, UniProt P00519, T315I)
ABL1 E255K: Tyrosine-protein kinase ABL1 (ABL1, Homo sapiens, UniProt P00519, E255K)
ABL1 M351T phosphorylated: Tyrosine-protein kinase ABL1, phosphorylated (ABL1, Homo sapiens, UniProt P00519, M351T)
ABL1 H396P non-phosphorylated: Tyrosine-protein kinase ABL1, non-phosphorylated (ABL1, Homo sapiens, UniProt P00519, H396P)
ABL1 F317I: Tyrosine-protein kinase ABL1 (ABL1, Homo sapiens, UniProt P00519, F317I)
ABL1 F317I non-phosphorylated: Tyrosine-protein kinase ABL1, non-phosphorylated (ABL1, Homo sapiens, UniProt P00519, F317I)
ABL1 phosphorylated: Tyrosine-protein kinase ABL1, phosphorylated (ABL1, Homo sapiens, UniProt P00519)
ABL1 M351T: Tyrosine-protein kinase ABL1 (ABL1, Homo sapiens, UniProt P00519, M351T)

SMILES | target | observed | technique | concentration | remaining binding [%]
O=C(O)[C@H]1[C@H](Cn2nnc3ccccc3c2=O)CC[C@@H]1C(=O)c1ccc(OCCC2CCOCC2)cc1 | ABL1 F317I phosphorylated | binding | – | 1 µM | 100
CCN1CCN(Cc2ccc(C(=O)Nc3ccc(C)c(Oc4ccc5c(c4)CC(=O)N5)c3)cc2C(F)(F)F)CC1 | Tyrosine-protein kinase ABL1, non-phosphorylated (ABL1, Homo sapiens, UniProt P00519, T315I) | binding | competition with immobilised ligand | 1 µM | 16
CSc1cccnc1N1CCN(Cc2nc3ccccc3[nH]2)CC1 | ABL1 Y253F phosphorylated | cell-free assay | competition with immobilised ligand | 1 µM | 76
COc1cnc(Nc2cccc(S(N)(=O)=O)c2)nc1N1CCN(c2ccccc2)CC1 | ABL1 E255K phosphorylated | binding | competition with immobilised ligand | 1 µM | 84
N[C@H]1CCN(c2nccc(-c3cnn4ncccc34)n2)C1 | Tyrosine-protein kinase ABL1 (ABL1, Homo sapiens, UniProt P00519, T315I) | binding | – | 1 µM | 88
Nc1c(C(=O)NCc2ccc(C(=O)NCCCC3CCCCC3)cc2)cnn1-c1ccccc1 | ABL1 Q252H phosphorylated | cell-free assay | competition with immobilised ligand | 0.1 µM | 98
CC(C)(C)c1ccc(-c2nc(CBr)nn2-c2cccc(O)c2)cc1 | ABL1 T315I phosphorylated | cell-free assay | competition with immobilised ligand | 10 µM | 82
CCS(=O)(=O)c1cc2cc(C[C@](O)(CC(C)(C)c3ccc(F)cc3C(N)=O)C(F)(F)F)[nH]c2cn1 | Tyrosine-protein kinase ABL1, phosphorylated (ABL1, Homo sapiens, UniProt P00519, F317L) | cell-free assay | competition with immobilised ligand | 1 µM | 90
CNC(=O)[C@@H]1CC[C@@H](n2c(-c3ccc4cnccc4c3)nc3ccc(C(=O)NCc4cccc(C(N)=O)c4)cc32)C1 | Tyrosine-protein kinase ABL1, non-phosphorylated (ABL1, Homo sapiens, UniProt P00519, F317L) | binding | competition with immobilised ligand | 1 µM | 97
CN(C)c1nccc(-c2cnn3ncccc23)n1 | ABL1 E255K | binding | – | 1 µM | 60
O=C(NCC1CCOCC1)c1n[nH]cc1NC(=O)c1c(F)cccc1F | ABL1 M351T phosphorylated | binding | competition with immobilised ligand | 1 µM | 91
O=C(NCCCN1CCOCC1)c1ccc(Nc2nccc(-c3cc4ccccc4s3)n2)cc1 | ABL1 H396P non-phosphorylated | binding | competition with immobilised ligand | 1 µM | 24
N#Cc1ccccc1CSc1nnc2c(n1)[nH]c1ccccc12 | ABL1 T315I phosphorylated | binding | competition with immobilised ligand | 10 µM | 92
Nc1ncc2c(n1)-c1c([nH]c3ccc(C#CC4CC4)cc13)CCCC2 | ABL1 T315I phosphorylated | binding | competition with immobilised ligand | 1 µM | 97
COc1cnc(Nc2cccc(S(N)(=O)=O)c2)nc1N1CCN(c2ccccc2)C(=O)C1 | ABL1 E255K phosphorylated | binding | competition with immobilised ligand | 1 µM | 86
CN(c1nccc(-c2cnn3ncccc23)n1)C1CC1 | ABL1 F317I | binding | – | 1 µM | 100
O=C(Nc1c[nH]nc1C(=O)NC1CCNCC1)c1cc(F)cc(F)c1 | ABL1 F317I non-phosphorylated | binding | competition with immobilised ligand | 1 µM | 100
c1cnn2ncc(-c3ccnc(N4CCC45COC5)n3)c2c1 | Tyrosine-protein kinase ABL1 (ABL1, Homo sapiens, UniProt P00519, Q252H) | binding | – | 1 µM | 69

SMILES | target | observed | technique | concentration | remaining binding [%]
CO[C@@H](C)c1c(Nc2ccc([C@H](N(C)C(=O)C3CCS(=O)(=O)CC3)C(F)(F)F)cc2)cnc2cc(Cl)nn12 | ABL1 F317I non-phosphorylated | binding | competition with immobilised ligand | 1 µM | 100
O=C(c1ccc(Nc2nccc(-c3cc4ccccc4s3)n2)cc1)N1CCC(N2CCCC2)CC1 | ABL1 F317I phosphorylated | binding | competition with immobilised ligand | 1 µM | 99
C[C@@H](c1ccc(-n2cnc3c(N)ncnc32)cc1)N1CCc2nn(C)c(Cc3ccccc3)c2C1=O | Tyrosine-protein kinase ABL1, non-phosphorylated (ABL1, Homo sapiens, UniProt P00519, Q252H) | binding | competition with immobilised ligand | 0.1 µM | 26
COc1ncc2cc3ccccc3nc2c1C#N | ABL1 H396P non-phosphorylated | cell-free assay | competition with immobilised ligand | 5 µM | 100
CCCCN(CCCC)C(=O)CN1C[C@H](c2cc(OC)c3c(c2)OCO3)[C@@H](C(=O)O)[C@@H]1CC(C)(C)CCC | ABL1 F317I non-phosphorylated | binding | competition with immobilised ligand | 1 µM | 98.5
Cc1cnc(Nc2ccc(C(=O)N3CCC(N4CCCC4)CC3)cc2)nc1-c1cc2ccccc2s1 | ABL1 M351T phosphorylated | binding | competition with immobilised ligand | 1 µM | 1.4
C=CC(=O)N1CCC(C(=O)NCC(=O)N2CCN(c3nc(-c4cnc(N)nc4C(F)F)nc(N4CCOCC4)n3)CC2)CC1 | ABL1 phosphorylated | binding | competition with immobilised ligand | 1 µM | 93
CC1CCCN1c1nccc(-c2cnn3ncccc23)n1 (stereo not drawn) | ABL1 phosphorylated | binding | – | 1 µM | 96
CNC(=O)c1ccc(Nc2ncc(C(F)(F)F)c(NCc3nccnc3N(C)S(C)(=O)=O)n2)cc1 | Tyrosine-protein kinase ABL1, non-phosphorylated (ABL1, Homo sapiens, UniProt P00519) | cell-free assay | competition with immobilised ligand | 0.1 µM | 88
c1cncc(-c2cccc(Nc3nccc(NC4CCCCC4)n3)c2)c1 | ABL1 Q252H phosphorylated | binding | competition with immobilised ligand | 10 µM | 24
O=C(c1ccc(Nc2ncc(Cl)c(-c3cc4ccccc4s3)n2)cc1)N1CCC(N2CCCC2)CC1 | ABL1 Y253F phosphorylated | binding | competition with immobilised ligand | 1 µM | 8
O=C(NS(=O)(=O)c1ccc(NCC2CCOCC2)c([N+](=O)[O-])c1)c1ccc(N2CCN(Cc3ccc(C(F)(F)F)cc3-c3ccc(Cl)cc3)CC2)cc1Oc1cnc2[nH]ccc2c1 | Tyrosine-protein kinase ABL1, phosphorylated (ABL1, Homo sapiens, UniProt P00519, H396P) | cell-free assay | competition with immobilised ligand | 1 µM | 92
CN(C)c1nccc(-c2cnc3ncccn23)n1 | ABL1 M351T | binding | – | 1 µM | 78
O=C(c1ccc(Nc2ncc(Cl)c(-c3ccc(Cl)s3)n2)cc1)N1CCC(N2CCCC2)CC1 | ABL1 phosphorylated | binding | competition with immobilised ligand | 1 µM | 4.3
C[C@@H]1CCN(c2nccc(-c3cnn4ncccc34)n2)C1 | ABL1 M351T | binding | – | 1 µM | 100
O=C(NCCCN1CCOCC1)c1ccc(Nc2ncc(Cl)c(-c3ccc(Cl)s3)n2)cc1 | ABL1 H396P non-phosphorylated | binding | competition with immobilised ligand | 1 µM | 4.2
COc1ccnn2ncc(-c3ccnc(N(C)C)n3)c12 | ABL1 F317I | binding | – | 1 µM | 82
CN1CCN(c2ccc(Nc3nccc(-c4cccc([N+](=O)[O-])c4)n3)cc2C(F)(F)F)CC1 | ABL1 E255K | binding | – | 10 µM | 5.8
